Laboratory results taken from ChEMBL document CHEMBL1148402, “Anti-AIDS agents. 52. Synthesis and anti-HIV activity of hydroxymethyl (3'R,4'R)-3',4'-di-O-(S)-camphanoyl-(+)-cis-khellactone derivatives” (J Med Chem, 2004).

Tests used:
[1] = system: H9; test: Concentration required to inhibit uninfected H9 cell growth by 50%; format: functional, cell-based; conditions: Homo sapiens
Procedure, shortened: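 Mock-infected H9 cells handled in parallel under the same conditions as the infection assay, without virus. Viability read by XTT on day 6. IC50 is the concentration toxic to 50% of mock-infected cells. Averages of at least two experiments.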

[2] = system: Human immunodeficiency virus 1; test: Concentration required to inhibit HIV-1 replication in acutely infected H9 lymphocytes by 50%; format: functional, organism-based
Procedure, shortened: (§1)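 H9 T-cells (3 × 10^5 cells/mL) in RPMI 1640 with 10% FCS at 37 °C, 5% CO2, infected with HIV-1 IIIB (125 TCID50). Medium replaced on days 1 and 4 post-infection. Supernatant p24 antigen capture read on day 6. EC50 is the concentration suppressing replication by 50%; TI = IC50/EC50. AZT run as positive control. Averages of at least two experiments.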

[3] = Therapeutic index (IC50/EC50) was determined; conditions: read-out: TI; procedure, shortened: as §1
[4] = system: Rattus norvegicus; test: Volume distribution of compound in male Sprague-Dawley rats following an intravenous bolus dose at 10-20 mg/kg; format: ADME, organism-based; conditions: in vivo
Procedure, shortened: (§2)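 Adult male Sprague–Dawley rats (approx. 250 g) dosed iv at 10-20 mg/kg and orally as a suspension at 25 mg/kg. Nine 0.4 mL blood samples taken over 8 h. Plasma levels measured by reversed-phase HPLC with UV (320 nm) and fluorescence (ex 320/em 380 nm) detection. Detection limit approx. 50 ng/mL (UV) and 10 ng/mL (fluorescence) from 0.10 mL plasma. Parameters from noncompartmental analysis; half-life from the terminal log-linear phase; N=3–4 rats.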

[5] = system: Rattus norvegicus; test: Vss in male Sprague-Dawley rats following an intravenous bolus dose at 10-20 mg/kg; format: ADME, organism-based; conditions: in vivo; procedure, shortened: as §2
[6] = system: Rattus norvegicus; test: Clearance in male Sprague-Dawley rats following an intravenous bolus dose at 10-20 mg/kg; format: ADME, organism-based; conditions: in vivo
[7] = system: Rattus norvegicus; test: Half-life in male Sprague-Dawley rats following an intravenous bolus dose at 10-20 mg/kg; format: ADME, organism-based; conditions: in vivo; procedure, shortened: as §2
[8] = system: Rattus norvegicus; test: Bioavailability in rat (Sprague-Dawley) (male) (dose 10-20 mg/kg); format: ADME, organism-based; conditions: in vivo; procedure, shortened: as §2
[9] = Bioavailability in male Sprague-Dawley rats following an intravenous bolus dose at 10-20 mg/kg; format: ADME, organism-based; conditions: rat, in vivo; procedure, shortened: as §2

EC50 [2] [nM]	Vd [4] [L/kg]	Vss [5] [L/kg]	T1/2 [7] [h]	F [8]	SMILES	IC50 [1] [nM]	selectivity ratio [3]	CL [6] [L/h/kg]	bioavailability [9] [%]
49					CC1(C)Oc2ccc3ccc(=O)oc3c2[C@@H](OC(=O)C23CCC(C)(C(=O)O2)C3(C)C)[C@H]1OC(=O)C12CCC(C)(C(=O)O1)C2(C)C (stereo partly specified)	> 16100	> 328		
3670					CCN(CC)Cc1cc2ccc3c(c2oc1=O)[C@@H](OC(=O)C12CCC(C)(C(=O)O1)C2(C)C)[C@@H](OC(=O)C12CCC(C)(C(=O)O1)C2(C)C)C(C)(C)O3 (stereo partly specified)	> 14100	> 4		
29					CC1(C)Oc2ccc3cc(CO)c(=O)oc3c2[C@@H](OC(=O)C23CCC(C)(C(=O)O2)C3(C)C)[C@H]1OC(=O)C12CCC(C)(C(=O)O1)C2(C)C (stereo partly specified)	23000	806		
59					CC1(C)Oc2ccc3cc(CBr)c(=O)oc3c2[C@@H](OC(=O)C23CCC(C)(C(=O)O2)C3(C)C)[C@H]1OC(=O)C12CCC(C)(C(=O)O1)C2(C)C (stereo partly specified)	> 11100	> 186		
677					CC1(C)Oc2ccc3cc(CN)c(=O)oc3c2[C@@H](OC(=O)C23CCC(C)(C(=O)O2)C3(C)C)[C@H]1OC(=O)C12CCC(C)(C(=O)O1)C2(C)C (stereo partly specified)	> 15400	> 23		
17					CC(=O)OCc1cc2ccc3c(c2oc1=O)[C@@H](OC(=O)C12CCC(C)(C(=O)O1)C2(C)C)[C@@H](OC(=O)C12CCC(C)(C(=O)O1)C2(C)C)C(C)(C)O3 (stereo partly specified)	11600	676		
1.5	12	10.1	2.42	Not detected	Cc1cc(=O)oc2c3c(ccc12)OC(C)(C)[C@H](OC(=O)C12CCC(C)(C(=O)O1)C2(C)C)[C@@H]3OC(=O)C12CCC(C)(C(=O)O1)C2(C)C (stereo partly specified)	23600			

Continued, molecule first:

SMILES	EC50 [2] [nM]	Vd [4] [L/kg]	Vss [5] [L/kg]	T1/2 [7] [h]	F [8]	IC50 [1] [nM]	selectivity ratio [3]	CL [6] [L/h/kg]	bioavailability [9] [%]
Cc1c(CBr)c(=O)oc2c3c(ccc12)OC(C)(C)[C@H](OC(=O)C12CCC(C)(C(=O)O1)C2(C)C)[C@@H]3OC(=O)C12CCC(C)(C(=O)O1)C2(C)C (stereo partly specified)	0.11					> 20900	> 190000		
Cc1cc(=O)oc2c3c(c(CN)cc12)OC(C)(C)[C@H](OC(=O)C12CCC(C)(C(=O)O1)C2(C)C)[C@@H]3OC(=O)C12CCC(C)(C(=O)O1)C2(C)C (stereo partly specified)	148					> 15000	> 102		
CC(=O)OCc1c(C)c2ccc3c(c2oc1=O)[C@@H](OC(=O)C12CCC(C)(C(=O)O1)C2(C)C)[C@@H](OC(=O)C12CCC(C)(C(=O)O1)C2(C)C)C(C)(C)O3 (stereo partly specified)	26					14800	567		
CC(=O)OCc1cc2c(C)cc(=O)oc2c2c1OC(C)(C)[C@H](OC(=O)C13CCC(C)(C(=O)O1)C3(C)C)[C@@H]2OC(=O)C12CCC(C)(C(=O)O1)C2(C)C (stereo partly specified)	544					> 14100	> 26		
Cc1cc(=O)oc2c3c(c(CBr)cc12)OC(C)(C)[C@H](OC(=O)C12CCC(C)(C(=O)O1)C2(C)C)[C@@H]3OC(=O)C12CCC(C)(C(=O)O1)C2(C)C (stereo partly specified)	156					> 13700	> 88		
Cc1cc(=O)oc2c3c(c(CO)cc12)OC(C)(C)[C@H](OC(=O)C12CCC(C)(C(=O)O1)C2(C)C)[C@@H]3OC(=O)C12CCC(C)(C(=O)O1)C2(C)C (stereo partly specified)	111	5.9	3.89	0.867	Not detected	> 15000	> 135	284	
Cc1c(CO)c(=O)oc2c3c(ccc12)OC(C)(C)[C@H](OC(=O)C12CCC(C)(C(=O)O1)C2(C)C)[C@@H]3OC(=O)C12CCC(C)(C(=O)O1)C2(C)C (stereo partly specified)	4	22.9	18.5	3.12		24900	5800	284	15
Cc1cn([C@H]2C[C@H](N=[N+]=[N-])[C@@H](CO)O2)c(=O)[nH]c1=O [ZIDOVUDINE]	187								
